Experimental data reported in ChEMBL document CHEMBL1122986, “Aldosterone antagonists. 1. Synthesis and activities of 6 beta,7 beta:15 beta,16 beta-dimethylene steroidal spirolactones” (J Med Chem, 1985).
Active and inactive are the calls of the source. No cut-off for these calls is given here.

What was measured:
[1] = target: T1, Progesterone receptor (Oryctolagus cuniculus) (UniProt P06186); assay: Binding affinity for rat progesterone receptor compared to progesterone
T1 sequence (whole entry): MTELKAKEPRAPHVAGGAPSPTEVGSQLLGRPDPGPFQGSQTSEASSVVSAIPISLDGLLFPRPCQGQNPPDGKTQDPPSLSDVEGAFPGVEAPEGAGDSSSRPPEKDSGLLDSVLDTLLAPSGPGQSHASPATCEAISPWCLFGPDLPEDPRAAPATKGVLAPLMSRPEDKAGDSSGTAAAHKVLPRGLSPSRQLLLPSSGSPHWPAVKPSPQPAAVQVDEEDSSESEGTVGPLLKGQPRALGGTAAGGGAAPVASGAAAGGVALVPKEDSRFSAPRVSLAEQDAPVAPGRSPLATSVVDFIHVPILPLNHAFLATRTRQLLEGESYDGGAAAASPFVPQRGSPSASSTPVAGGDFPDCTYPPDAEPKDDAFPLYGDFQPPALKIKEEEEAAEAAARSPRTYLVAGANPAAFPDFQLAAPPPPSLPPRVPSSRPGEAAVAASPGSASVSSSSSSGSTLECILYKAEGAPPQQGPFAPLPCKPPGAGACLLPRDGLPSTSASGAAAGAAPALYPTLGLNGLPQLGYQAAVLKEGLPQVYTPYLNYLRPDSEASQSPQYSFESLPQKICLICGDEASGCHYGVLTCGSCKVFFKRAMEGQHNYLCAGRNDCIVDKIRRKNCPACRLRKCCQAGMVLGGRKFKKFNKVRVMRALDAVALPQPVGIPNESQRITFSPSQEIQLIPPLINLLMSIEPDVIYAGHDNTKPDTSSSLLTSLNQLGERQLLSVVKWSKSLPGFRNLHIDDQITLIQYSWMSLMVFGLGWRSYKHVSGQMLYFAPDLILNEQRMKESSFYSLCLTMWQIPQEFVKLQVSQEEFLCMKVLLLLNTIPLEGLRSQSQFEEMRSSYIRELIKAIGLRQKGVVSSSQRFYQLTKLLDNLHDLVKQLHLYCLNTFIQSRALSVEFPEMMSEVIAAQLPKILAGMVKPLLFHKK

[2] = target: T2, Mineralocorticoid receptor (Rattus norvegicus) (UniProt P22199); assay: Relative potency as antialdosterone activity compared to spironolactone 1 hr after oral administration; No activity; assay type: functional, organism-based
T2 sequence (whole entry): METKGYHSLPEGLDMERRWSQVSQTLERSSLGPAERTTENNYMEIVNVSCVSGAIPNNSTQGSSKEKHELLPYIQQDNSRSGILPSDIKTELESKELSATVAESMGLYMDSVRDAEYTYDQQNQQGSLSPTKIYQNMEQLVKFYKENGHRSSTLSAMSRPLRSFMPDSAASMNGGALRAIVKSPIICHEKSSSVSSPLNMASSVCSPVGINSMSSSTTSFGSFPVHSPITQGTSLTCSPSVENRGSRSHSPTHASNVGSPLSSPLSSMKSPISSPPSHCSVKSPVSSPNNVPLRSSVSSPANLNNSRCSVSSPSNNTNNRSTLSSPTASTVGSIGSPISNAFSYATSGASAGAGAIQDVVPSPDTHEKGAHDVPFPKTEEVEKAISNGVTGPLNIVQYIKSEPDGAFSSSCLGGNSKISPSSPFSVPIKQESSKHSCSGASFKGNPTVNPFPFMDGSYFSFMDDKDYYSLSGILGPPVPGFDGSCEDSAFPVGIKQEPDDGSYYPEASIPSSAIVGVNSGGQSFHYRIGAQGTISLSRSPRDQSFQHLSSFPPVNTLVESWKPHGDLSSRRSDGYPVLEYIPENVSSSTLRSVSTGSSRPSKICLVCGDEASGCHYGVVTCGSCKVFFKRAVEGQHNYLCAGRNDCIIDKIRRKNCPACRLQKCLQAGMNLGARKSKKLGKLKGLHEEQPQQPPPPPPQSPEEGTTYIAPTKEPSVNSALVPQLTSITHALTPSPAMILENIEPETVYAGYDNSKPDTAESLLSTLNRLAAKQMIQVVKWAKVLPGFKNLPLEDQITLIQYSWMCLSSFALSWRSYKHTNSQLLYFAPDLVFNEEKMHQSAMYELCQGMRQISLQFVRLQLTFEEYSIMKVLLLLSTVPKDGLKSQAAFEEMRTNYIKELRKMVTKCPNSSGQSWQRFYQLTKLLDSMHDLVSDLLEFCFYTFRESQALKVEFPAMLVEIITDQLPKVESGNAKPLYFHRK
Method in brief: (§1)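 Adrenalectomized Wistar rats (140–160 g) were maintained on fluocortolone caproate 1 mg/kg on the day of surgery and fluocortolone 10 mg/kg sc one day before testing. Rats were infused with saline-glucose (0.05% NaCl, 5% glucose) containing aldosterone 50 μg/L at 3 mL/h. Compounds were given orally 1 h before infusion at 6.7, 13.4 and 26.8 mg/kg. Hourly urine Na and K were measured by flame photometry over 10–15 h.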

[3] = target: T3, Androgen receptor (Rattus norvegicus) (UniProt P15207); assay: Binding affinity for rat androgen receptor compared to dihydrotestosterone; No affinity
T3 sequence (whole entry): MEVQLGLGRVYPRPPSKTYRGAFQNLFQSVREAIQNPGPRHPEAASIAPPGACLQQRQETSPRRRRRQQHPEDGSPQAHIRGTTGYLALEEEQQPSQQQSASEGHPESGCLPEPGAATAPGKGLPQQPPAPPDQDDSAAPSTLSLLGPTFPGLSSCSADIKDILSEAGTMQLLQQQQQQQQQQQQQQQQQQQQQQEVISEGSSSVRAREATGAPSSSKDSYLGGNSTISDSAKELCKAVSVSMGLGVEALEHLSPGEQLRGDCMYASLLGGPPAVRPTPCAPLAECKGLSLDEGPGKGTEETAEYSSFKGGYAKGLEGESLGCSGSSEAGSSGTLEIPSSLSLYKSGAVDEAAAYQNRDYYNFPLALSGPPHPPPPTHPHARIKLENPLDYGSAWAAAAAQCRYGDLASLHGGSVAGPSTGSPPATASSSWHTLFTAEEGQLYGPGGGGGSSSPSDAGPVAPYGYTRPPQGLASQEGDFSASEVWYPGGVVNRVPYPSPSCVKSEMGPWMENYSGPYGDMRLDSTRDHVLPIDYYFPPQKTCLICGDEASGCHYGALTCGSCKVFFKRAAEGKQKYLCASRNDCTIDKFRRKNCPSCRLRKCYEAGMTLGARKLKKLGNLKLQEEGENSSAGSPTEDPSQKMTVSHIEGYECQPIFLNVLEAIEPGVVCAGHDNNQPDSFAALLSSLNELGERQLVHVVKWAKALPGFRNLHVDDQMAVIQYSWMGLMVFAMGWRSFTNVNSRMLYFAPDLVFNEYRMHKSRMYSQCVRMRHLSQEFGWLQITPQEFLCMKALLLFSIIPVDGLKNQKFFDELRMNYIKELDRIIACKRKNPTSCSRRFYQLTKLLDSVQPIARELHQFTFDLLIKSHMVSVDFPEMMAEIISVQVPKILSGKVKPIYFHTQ

[4] = target: T1, Progesterone receptor (Oryctolagus cuniculus); assay: Progestational activity in rabbit at 1.0 mg/kg oral dose; assay type: functional, organism-based; set-up: dose 1 mg/kg
Method in brief: (§2)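 Clauberg test in rabbits after oral administration, run by literature procedures. Doses are listed […], and the read-out is the McPhail index.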

[5] = target: T2, Mineralocorticoid receptor (Rattus norvegicus); assay: Relative potency as antialdosterone activity compared to spironolactone 1 hr after oral administration; assay type: functional, organism-based; method in brief: as §1
[6] = target: T3, Androgen receptor (Rattus norvegicus)
[7] = target: T1, Progesterone receptor (Oryctolagus cuniculus); assay: Progestational activity in rabbit at 3.0 mg/kg oral dose; assay type: functional, organism-based; set-up: dose 3 mg/kg; method in brief: as §2
[8] = target: T1, Progesterone receptor (Oryctolagus cuniculus); assay: Progestational activity in rabbit at 0.3 mg/kg oral dose; assay type: functional, organism-based; set-up: dose 0.3 mg/kg; method in brief: as §2
[9] = target: T1, Progesterone receptor (Oryctolagus cuniculus); assay: Progestational activity in rabbit at 30.0 mg/kg oral dose; assay type: functional, organism-based; set-up: dose 30 mg/kg; method in brief: as §2
[10] = target: T1, Progesterone receptor (Oryctolagus cuniculus); assay: Binding affinity for rat progesterone receptor compared to progesterone; No affinity
[11] = target: T2, Mineralocorticoid receptor (Rattus norvegicus); assay: Relative potency as antialdosterone activity compared to spironolactone 1 hr after oral administration; NA denotes no activity; assay type: functional, organism-based; method in brief: as §1

Competition factor [1]	MRP [2]	Competition factor [3]	MRP [5]	SMILES	also measured
33	inactive			CC12C=C(Cl)C(=O)C=C1C1CC1C1C2CCC2(C)C1C1CC1[C@@]21CCC(=O)O1 (some centres undefined)	
25	inactive	inactive		CC12CCC(=O)C=C1C1CC1C1C2CC(O)C2(C)C1C1CC1[C@@]21CCC(=O)O1 (some centres undefined)	
35	inactive			CC1=CC2(C)C(=CC1=O)C1CC1C1C2CCC2(C)C1C1CC1[C@@]21CCC(=O)O1 (some centres undefined)	
6.5			745	CC12C=CC(=O)C=C1C1CC1C1C2CCC2(C)C1C1CC1[C@@]21CCC(=O)O1 (some centres undefined)	McPhail index [4]: 2.2; Competition factor [6]: 150; McPhail index [7]: 2.7; McPhail index [8]: 1
5.8			> 100	CC12C(=CC(=O)C[C@@H]1S)C1CC1C1C2CCC2(C)C1C1CC1[C@@]21CCC(=O)O1 (some centres undefined)	Competition factor [6]: 63; McPhail index [9]: 3.5
30		inactive	100	C[C@H]1CC2(C)C(=CC1=O)C1CC1C1C2CCC2(C)C1C1CC1[C@@]21CCC(=O)O1 (some centres undefined)	
18	inactive	inactive		C=C1CC2(C)C(=CC1=O)C1CC1C1C2CCC2(C)C1C1CC1[C@@]21CCC(=O)O1 (some centres undefined)	
			100	CC(=O)S[C@H]1CC(=O)C=C2C3CC3C3C(CCC4(C)C3C3CC3[C@@]43CCC(=O)O3)C21C (some centres undefined)	Competition factor [10]: inactive
			100	C[C@H]1CC(=O)C=C2C3CC3C3C(CCC4(C)C3C3CC3[C@@]43CCC(=O)O3)C21C (some centres undefined)	Competition factor [6]: 70
195	inactive	inactive		CC12CCC(=O)C=C1C1CC1C1C2[C@H](O)CC2(C)C1C1CC1[C@@]21CCC(=O)O1 (some centres undefined)	
2.7			685	C[C@]12CCC(=O)C=C1[C@@H]1C[C@@H]1[C@H]1[C@@H]3[C@@H]4C[C@@H]4[C@@]4(CCC(=O)O4)[C@@]3(C)CC[C@@H]12	
21			100	CC(=O)S[C@@H]1CC2=CC(=O)CC[C@]2(C)[C@H]2CC[C@@]3(C)[C@@H](CC[C@@]34CCC(=O)O4)[C@H]12	
				CC12C(=CC(=O)C[C@@H]1C#N)C1CC1C1C2CCC2(C)C1C1CC1[C@@]21CCC(=O)O1 (some centres undefined)	MRP [11]: inactive
105		inactive	< 100	C[C@@H]1CC2(C)C(=CC1=O)C1CC1C1C2CCC2(C)C1C1CC1[C@@]21CCC(=O)O1 (some centres undefined)	
19		inactive	45	CC12C(=CC(=O)CC1O)C1CC1C1C2CCC2(C)C1C1CC1[C@@]21CCC(=O)O1 (some centres undefined)	
		inactive	240	CS[C@H]1CC(=O)C=C2C3CC3C3C(CCC4(C)C3C3CC3[C@@]43CCC(=O)O3)C21C (some centres undefined)	Competition factor [10]: inactive; McPhail index [9]: 3.8
2.1			520	CC12C(=CC(=O)[C@@H]3C[C@@H]31)C1CC1C1C2CCC2(C)C1C1CC1[C@@]21CCC(=O)O1 (some centres undefined)	Competition factor [6]: 25
	inactive			CC12CCC(=O)C(Cl)=C1C1CC1C1C2CCC2(C)C1C1CC1[C@@]21CCC(=O)O1 (some centres undefined)	
